ChEMBL document CHEMBL1155468, “Syntheses and evaluation of anticonvulsant profile and teratogenicity of novel amide derivatives of branched aliphatic carboxylic acids with 4-aminobenzensulfonamide” (J Med Chem, 2010)
Calls of active or inactive are those of the source. The calls are words filed in the database; no cut-off is given here.

How the values were obtained:
Mus musculus [1] = experiment: Anticonvulsant activity in CF1 albino mouse assessed as inhibition of subcutaneous pentylenetetrazole-induced seizures at 30 mg/kg, ip after 4 hrs; format: functional, organism-based; parameters: dose 30 mg/kg
In short: (§1)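 Adult male CF no. 1 albino mice (18-25 g) dosed ip with compound suspended in 0.5% methylcellulose (0.01 mL/g). Convulsant: pentylenetetrazol dissolved in 0.9% saline as a 0.85% solution for mice, given subcutaneously.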

Mus musculus [2] = experiment: Teratogenic effect in SWV mouse assessed as resorptions at 91 mg/kg, ip administered on morning of day 8 of gestation; format: toxicity, organism-based; parameters: dose 91 mg/kg, route intraperitoneal; conditions: in vivo
Mus musculus [3] = experiment: Anticonvulsant activity in CF1 albino mouse assessed as inhibition of maximal electroshock-induced seizures at 100 mg/kg, ip after 0.5 hrs; format: functional, organism-based; parameters: dose 100 mg/kg
In short: (§2)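 Test compounds suspended in 0.5% methylcellulose and given ip to adult male CF no. 1 albino mice (18-25 g) at 0.01 mL/g body weight before maximal electroshock challenge.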

Mus musculus [4] = experiment: Neurotoxicity in CF1 albino mouse assessed as motor impairment at 300 mg/kg, ip after 4 hrs; format: toxicity, organism-based; parameters: dose 300 mg/kg, route intraperitoneal; conditions: in vivo
Mus musculus [5] = experiment: Anticonvulsant activity in CF1 albino mouse assessed as inhibition of maximal electroshock-induced seizures at 300 mg/kg, ip after 0.5 hrs; format: functional, organism-based; parameters: dose 300 mg/kg; in short: as §2
Mus musculus [6] = experiment: Anticonvulsant activity in CF1 albino mouse assessed as inhibition of subcutaneous pentylenetetrazole-induced seizures at 300 mg/kg, ip after 0.5 hrs; format: functional, organism-based; parameters: dose 300 mg/kg; in short: as §1
Mus musculus [7] = experiment: Neurotoxicity in CF1 albino mouse assessed as motor impairment at 300 mg/kg, ip after 0.5 hrs; format: toxicity, organism-based; parameters: dose 300 mg/kg, route intraperitoneal; conditions: in vivo
Mus musculus [8] = experiment: Anticonvulsant activity in CF1 albino mouse assessed as inhibition of subcutaneous pentylenetetrazole-induced seizures at 100 mg/kg, ip after 0.5 hrs; format: functional, organism-based; parameters: dose 100 mg/kg; in short: as §1
Mus musculus [9] = experiment: Anticonvulsant activity in CF1 albino mouse assessed as inhibition of maximal electroshock-induced seizures at 300 mg/kg, ip after 4 hrs; format: functional, organism-based; parameters: dose 300 mg/kg; in short: as §2
Mus musculus [10] = experiment: Teratogenic effect in SWV mouse assessed as resorptions at 301 mg/kg, ip administered on morning of day 8 of gestation; format: toxicity, organism-based; parameters: dose 301 mg/kg, route intraperitoneal; conditions: in vivo
Mus musculus [11] = experiment: Neurotoxicity in CF1 albino mouse assessed as motor impairment at 30 mg/kg, ip after 0.5 hrs; format: toxicity, organism-based; parameters: dose 30 mg/kg, route intraperitoneal; conditions: in vivo
Mus musculus [12] = experiment: Teratogenic effect in SWV mouse assessed as live fetuses at 91 mg/kg, ip administered on morning of day 8 of gestation; format: toxicity, organism-based; parameters: dose 91 mg/kg, route intraperitoneal; conditions: in vivo
Mus musculus [13] = experiment: Anticonvulsant activity in CF1 albino mouse assessed as inhibition of maximal electroshock-induced seizures at 100 mg/kg, ip after 4 hrs; format: functional, organism-based; parameters: dose 100 mg/kg; in short: as §2
Mus musculus [14] = experiment: Teratogenic effect in SWV mouse assessed as live fetuses at 452 mg/kg, ip administered on morning of day 8 of gestation; format: toxicity, organism-based; parameters: dose 452 mg/kg, route intraperitoneal; conditions: in vivo
Mus musculus [15] = experiment: Teratogenic effect in SWV mouse assessed as dead fetuses at 301 mg/kg, ip administered on morning of day 8 of gestation; format: toxicity, organism-based; parameters: dose 301 mg/kg, route intraperitoneal; conditions: in vivo
Mus musculus [16] = experiment: Teratogenic effect in SWV mouse assessed as fetuses with neural tube deffects at 301 mg/kg, ip administered on morning of day 8 of gestation; format: toxicity, organism-based; parameters: dose 301 mg/kg, route intraperitoneal; conditions: in vivo
Mus musculus [17] = experiment: Neurotoxicity in CF1 albino mouse assessed as motor impairment at 30 mg/kg, ip after 4 hrs; format: toxicity, organism-based; parameters: dose 30 mg/kg, route intraperitoneal; conditions: in vivo
Mus musculus [18] = experiment: Teratogenic effect in SWV mouse assessed as dead fetuses at 452 mg/kg, ip administered on morning of day 8 of gestation; format: toxicity, organism-based; parameters: dose 452 mg/kg, route intraperitoneal; conditions: in vivo
Mus musculus [19] = experiment: Anticonvulsant activity in CF1 albino mouse assessed as inhibition of subcutaneous pentylenetetrazole-induced seizures at 300 mg/kg, ip after 4 hrs; format: functional, organism-based; parameters: dose 300 mg/kg; in short: as §1
Mus musculus [20] = experiment: Teratogenic effect in SWV mouse assessed as resorptions at 181 mg/kg, ip administered on morning of day 8 of gestation; format: toxicity, organism-based; parameters: dose 181 mg/kg, route intraperitoneal; conditions: in vivo
Mus musculus [21] = experiment: Anticonvulsant activity in CF1 albino mouse assessed as inhibition of maximal electroshock-induced seizures at 30 mg/kg, ip after 4 hrs; format: functional, organism-based; parameters: dose 30 mg/kg; in short: as §2
Mus musculus [22] = experiment: Anticonvulsant activity in CF1 albino mouse assessed as inhibition of subcutaneous pentylenetetrazole-induced seizures at 30 mg/kg, ip after 0.5 hrs; format: functional, organism-based; parameters: dose 30 mg/kg; in short: as §1
Mus musculus [23] = experiment: Neurotoxicity in CF1 albino mouse assessed as motor impairment at 100 mg/kg, ip after 0.5 hrs; format: toxicity, organism-based; parameters: dose 100 mg/kg, route intraperitoneal; conditions: in vivo
Mus musculus [24] = experiment: Anticonvulsant activity in CF1 albino mouse assessed as inhibition of maximal electroshock-induced seizures at 30 mg/kg, ip after 0.5 hrs; format: functional, organism-based; parameters: dose 30 mg/kg; in short: as §2
Mus musculus [25] = experiment: Teratogenic effect in SWV mouse assessed as dead fetuses at 91 mg/kg, ip administered on morning of day 8 of gestation; format: toxicity, organism-based; parameters: dose 91 mg/kg, route intraperitoneal; conditions: in vivo
Mus musculus [26] = experiment: Teratogenic effect in SWV mouse assessed as live fetuses at 301 mg/kg, ip administered on morning of day 8 of gestation; format: toxicity, organism-based; parameters: dose 301 mg/kg, route intraperitoneal; conditions: in vivo
In short: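 Two-month-old nulligravid SWV females were mated overnight and checked for vaginal plugs the next morning; gestation onset was set at 10 p.m. the previous night. On gestation day 8.5, each dam received a single ip injection (0.55-2.7 mmol/kg range) or vehicle (25% aqueous Cremophor EL) at 10 μL/g body weight. Litters were scored for implants, resorptions, live and dead fetuses, and fetuses with neural tube defects.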

Mus musculus [27] = experiment: Teratogenic effect in SWV mouse assessed as resorptions at 452 mg/kg, ip administered on morning of day 8 of gestation; format: toxicity, organism-based; parameters: dose 452 mg/kg, route intraperitoneal; conditions: in vivo
Mus musculus [28] = experiment: Anticonvulsant activity in CF1 albino mouse assessed as inhibition of subcutaneous pentylenetetrazole-induced seizures at 100 mg/kg, ip after 4 hrs; format: functional, organism-based; parameters: dose 100 mg/kg; in short: as §1
Mus musculus [29] = experiment: Neurotoxicity in CF1 albino mouse assessed as motor impairment at 100 mg/kg, ip after 4 hrs; format: toxicity, organism-based; parameters: dose 100 mg/kg, route intraperitoneal; conditions: in vivo

CCCC(CCC)C(=O)O [VALPROIC ACID]
Activity (Mus musculus [1]): inactive
Activity (Mus musculus [2]): 5.7%
Activity (Mus musculus [3]): inactive
Activity (Mus musculus [4]): Non-toxic
Activity (Mus musculus [5]): Active
Activity (Mus musculus [6]): Active
Activity (Mus musculus [7]): Toxic
Activity (Mus musculus [8]): inactive
Activity (Mus musculus [9]): inactive
Activity (Mus musculus [10]): 11%
Activity (Mus musculus [11]): Non-toxic
Activity (Mus musculus [12]): 93.6%
Activity (Mus musculus [13]): inactive
Activity (Mus musculus [14]): 88.1%
Activity (Mus musculus [15]): 2.6%
Activity (Mus musculus [16]): 1.5%
Activity (Mus musculus [17]): Non-toxic
Activity (Mus musculus [18]): 0.6%
Activity (Mus musculus [19]): inactive
Activity (Mus musculus [20]): 7.7%
Activity (Mus musculus [21]): inactive
Activity (Mus musculus [22]): inactive
Activity (Mus musculus [23]): Non-toxic
Activity (Mus musculus [24]): inactive
Activity (Mus musculus [25]): 0.7%
Activity (Mus musculus [26]): 86.4%
Activity (Mus musculus [27]): 11.3%
Activity (Mus musculus [28]): inactive
Activity (Mus musculus [29]): Non-toxic
